Assay results reported in ChEMBL document CHEMBL1128742, “Novel thiazole derivatives as inhibitors of superoxide production by human neutrophils: synthesis and structure-activity relationships” (J Med Chem, 1995).

How the values were obtained:
Homo sapiens [1] = species on record: Homo sapiens; assay: In vitro inhibitory activity against superoxide production from human neutrophils stimulated with f-MLP; NE indicates no effect; type: functional
Outline: (§1)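 Neutrophils isolated from fresh venous blood of healthy adults by dextran sedimentation and Ficoll-paque gradient. Cells diluted in Hepes–Hanks, pH 7.4, then held at 1 × 10^6 cell/mL and preincubated 20 min at 37 °C with or without compound. Cytochalasin B (1 μg/mL final) added 10 min and ferricytochrome c (106 μM final) added 4 min before f-MLP stimulation. Reaction stopped with 1 mM N-ethylmaleimide, cells spun down, superoxide read as SOD-inhibitable absorbance at 550 nm.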

Homo sapiens [2] = species on record: Homo sapiens; assay: In vitro inhibitory activity against superoxide production from human neutrophils stimulated with f-MLP; type: functional; outline: as §1
[3] = Solubility was measured by shaking with water and 1 equiv of NaOH; type: physicochemical; conditions: water with 1 equiv of NaOH
Outline: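 Solubility: compound shaken with water plus 1 equiv NaOH; dissolved amount quantified by HPLC.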

Homo sapiens [4] = species on record: Homo sapiens; assay: In vitro inhibitory activity against superoxide production from human neutrophils stimulated with f-MLP; act.= activation of superoxide production; type: functional; outline: as §1
Homo sapiens [5] = species on record: Homo sapiens; assay: In vitro inhibitory activity against superoxide production from human neutrophils stimulated with f-MLP; NE= No effect; type: functional; outline: as §1
Homo sapiens [6] = species on record: Homo sapiens; assay: In vitro inhibitory activity against superoxide production from human neutrophils stimulated with f-MLP; No effect; type: functional; outline: as §1
[7] = Solubility was measured by shaking with water; type: physicochemical
Outline: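 Aqueous solubility: compound shaken with water; dissolved amount quantified by HPLC.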

SMILES | IC50 (Homo sapiens [2]) [µM] | other results
Cc1ccc(-c2nc(-c3ccc4c(c3)CCC(=O)N4)cs2)cc1C | – | IC50 (Homo sapiens [1]): Not Active
CCCOc1ccc(-c2nc(-c3ccc4c(c3)CCC(=O)N4)cs2)cc1OCCC | – | IC50 (Homo sapiens [1]): Not Active
O=C1CCc2cc(-c3csc(-c4ccc(C(=O)O)cc4)n3)ccc2N1 | – | IC50 (Homo sapiens [1]): Not Active
c1cncc(-c2csc(-c3cccnc3)n2)c1 | 1 | –
O=C1CCc2cc(-c3csc(-c4ccccc4)n3)ccc2N1 | > 10 | –
COc1ccc(C(O)c2nc(-c3ccc4c(c3)CCC(=O)N4)cs2)cc1OC (stereo not given) | – | IC50 (Homo sapiens [1]): Not Active
COc1ccc(/C=C/c2nc(-c3ccc4c(c3)CCC(=O)N4)cs2)cc1OC | 2.8 | –
CCOc1ccc(-c2nc(-c3ccccc3C(=O)O)cs2)cc1OCC | > 10 | solubility [3]: 21 mg/mL
CCOc1ccc(-c2nc(-c3cccc(C(=O)O)c3)cs2)cc1OCC | 0.005 | solubility [3]: 23 mg/mL
COc1cc(OC)cc(-c2nc(-c3ccc4c(c3)CCC(=O)N4)cs2)c1 | – | IC50 (Homo sapiens [1]): Not Active
O=C1CCc2cc(-c3csc(-c4ccc([N+](=O)[O-])cc4)n3)ccc2N1 | – | IC50 (Homo sapiens [1]): Not Active
COc1cccc(-c2nc(-c3ccc4c(c3)CCC(=O)N4)cs2)c1OC | – | IC50 (Homo sapiens [4]): Active
COc1ccc(C(=O)c2nc(-c3ccc4c(c3)CCC(=O)N4)cs2)cc1OC | 1 | –
CCCCOc1ccc(-c2nc(-c3ccc4c(c3)CCC(=O)N4)cs2)cc1OC | – | IC50 (Homo sapiens [1]): Not Active
CCCCCCCCCCOc1ccc(-c2nc(-c3ccc4c(c3)CCC(=O)N4)cs2)cc1OCCCCCCCCCC | – | IC50 (Homo sapiens [5]): Not Active
CCOc1ccc(-c2nc(-c3ccc(C(=O)O)o3)cs2)cc1OCC | 0.02 | solubility [3]: 23 mg/mL

SMILES | IC50 (Homo sapiens [2]) [µM] | other results
CCOc1ccc(-c2nc(-c3ccc(C(=O)O)cc3)cs2)cc1OCC | 0.2 | solubility [3]: 23 mg/mL
O=C1CCc2cc(-c3csc(-c4ccc5c(c4)OCCO5)n3)ccc2N1 | – | IC50 (Homo sapiens [1]): Not Active
c1ccc(-c2csc(-c3cccnc3)n2)cc1 | 1 | –
CCCCOc1ccc(-c2nc(-c3ccc4c(c3)CCC(=O)N4)cs2)cc1OCCCC | – | IC50 (Homo sapiens [1]): Not Active
CC(=O)Oc1ccc(-c2nc(-c3ccc4c(c3)CCC(=O)N4)cs2)cc1OC(C)=O | – | IC50 (Homo sapiens [6]): Not Active
CCCOc1ccc(-c2nc(-c3ccc4c(c3)CCC(=O)N4)cs2)cc1OC | – | IC50 (Homo sapiens [1]): Not Active
O=C1CCc2cc(-c3csc(-c4ccc(Cl)cc4)n3)ccc2N1 | – | IC50 (Homo sapiens [1]): Not Active
CCOc1ccc(-c2nc(-c3ccc(C(=O)O)s3)cs2)cc1OCC | 0.08 | solubility [3]: 23 mg/mL
COc1ccc(-c2nc(-c3ccc4c(c3)CCC(=O)N4)co2)cc1OC | > 10 | –
Nc1ccc(-c2csc(-c3cccnc3)n2)cc1 | 3 | –
COc1cc(-c2nc(-c3ccc4c(c3)CCC(=O)N4)cs2)ccc1S(C)(=O)=O | – | IC50 (Homo sapiens [1]): Not Active
CCOc1ccc(-c2nc(-c3cc(OC(C)=O)cc(OC(C)=O)c3)cs2)cc1OCC | 0.001 | solubility thermodynamic [7]: < 0.001 mg/mL
COc1ccc(-c2nc(-c3ccc4c(c3)CCC(=O)N4)c[nH]2)cc1OC | > 10 | –
COc1ccc(Cc2nc(-c3ccc4c(c3)CCC(=O)N4)cs2)cc1OC | 10 | –
O=C1CCc2cc(-c3csc(-c4cccnc4)n3)ccc2N1 | 1 | –
CCOc1ccc(-c2nc(-c3cccc(C(=O)O)n3)cs2)cc1OCC [TETOMILAST] | 0.07 | solubility [3]: 21 mg/mL

Second part, led by results:

IC50 (Homo sapiens [2]) [µM] | SMILES | other results
0.09 | CCCOc1cc(-c2nc(-c3ccc4c(c3)CCC(=O)N4)cs2)ccc1OC | –
9 | COc1ccc(-c2nc(-c3ccc4c(c3)CCC(=O)N4)cs2)cc1 | –
0.8 | COc1cc(-c2nc(-c3ccc4c(c3)CCC(=O)N4)cs2)ccc1[S+](C)[O-] (stereo not given) | –
0.3 | CCCCOc1cc(-c2nc(-c3ccc4c(c3)CCC(=O)N4)cs2)ccc1OC | –
0.6 | CCOc1ccc(-c2nc(-c3ccc4c(c3)CCC(=O)N4)cs2)cc1OC | –
0.4 | COc1cc(-c2nc(-c3ccc4c(c3)CCC(=O)N4)cs2)ccc1SC | –
0.08 | CCOc1ccc(-c2nc(-c3ccc4c(c3)CCC(=O)N4)cs2)cc1OCC | –
0.3 | COc1ccc(-c2nc(-c3ccc4c(c3)CCC(=O)N4)cs2)cc1OC | –
0.09 | CCOc1cc(-c2nc(-c3ccc4c(c3)CCC(=O)N4)cs2)ccc1OC | –
3 | COc1ccc(-c2nc(-c3ccc4c(c3)CCC(=O)N4)cs2)c(OC)c1 | –
1 | O=C1CCc2cc(-c3csc(-c4ccc(O)c(O)c4)n3)ccc2N1 | –
